Results collected from several papers.
Target: Mitogen-activated protein kinase kinase kinase 9 (MAP3K9, Homo sapiens, UniProt P80192)
Observed: enzyme activity
Mode: inhibitor

SMILES	method	concentration	remaining activity
Cc1nn(CC(F)(F)F)cc1Nc1nccc(NCc2ccc(S(N)(=O)=O)cc2)n1	radiometric	1 µM	97%
Cc1sc(C(=O)NC2COC2)cc1-n1cc(NC(=O)Nc2c(F)cccc2Cl)cn1	–	10 µM	87.5%
Cc1ccc(C(=O)Nc2ccc(CN3CCN(C)CC3)c(C(F)(F)F)c2)cc1C#Cc1cnc2cccnn12	–	23.5 nM	96%
Oc1cccc(-c2nc(N3CCOCC3)c3oc4ncccc4c3n2)c1	–	10 µM	65%
O=C(NCCCNc1ccnc(Nc2cccc(NC(=O)N3CCCC3)c2)n1)C1CCC1	radiometric	1 µM	79%
Cc1cnc(NC2CCOCC2)nc1-n1cnc(C(=O)NC(CN)c2cc(F)cc(Cl)c2)c1 (stereo not shown)	radiometric	1 µM	94%
CN1CCc2cc(Nc3ncc(C4CC4)c(NCCCNC(=O)C4CCC4)n3)ccc2C1	radiometric	1 µM	14%
CC(C)(O)[C@H]1CC[C@H](Nc2ccc3ncc(-c4cccc(C(F)(F)F)c4)n3n2)CC1	–	1 µM	77%
O=C(Nc1cnn(-c2csc(C(=O)NC3COC3)c2)c1)Nc1c(F)cccc1Cl	–	5 µM	88.5%
Cc1nn(CC(F)(F)F)cc1Nc1ncc(Br)c(NCCc2cnc[nH]2)n1	radiometric	1 µM	30%
FC(F)c1nc2ccccc2n1-c1nc(N2CCOCC2)nc(N2CCOCC2)n1	–	10 µM	86%
COc1cc(Nc2cnc(C#N)c(O[C@H](C)CN(C)C)n2)ncc1-c1cnn(C)c1	radiometric	10 µM	48%
COc1cc(Cl)c(C(=O)N[C@@H](CN[C@H]2CC[C@@H](N)CC2)Cc2ccc(C#N)cc2)cc1-c1ccc(CN[C@H](C)c2ccc(C)cc2)o1	–	1 µM	97%
Cc1nn(CC(F)(F)F)cc1Nc1ncc(C2CC2)c(NCc2ccc(S(N)(=O)=O)cc2)n1	radiometric	1 µM	90%
CCN(CC)c1ccc(C2=NNC(=O)CC2C)cc1[N+](=O)[O-] (stereo not shown)	–	10 µM	100%
CC(C)(C)c1nc(-c2cccc(NS(=O)(=O)c3c(F)cccc3F)c2F)c(-c2ccnc(N)n2)s1	radiometric	1 µM	70%
NS(=O)(=O)c1ccc(CNc2ccnc(Nc3cccc(CN4CCOCC4)c3)n2)cc1	radiometric	1 µM	81%
CC(C)(C)c1nc2c(s1)c1nc(N)ncc1c1ccc(NS(=O)(=O)c3c(F)cccc3F)c(F)c12	radiometric	1 µM	66%
CCCOc1ccc(OC)c(F)c1C(=O)c1ccc(C(=O)N[C@@H]2CNC[C@H]2NC(=O)c2ccc3[nH]ncc3c2)cc1	–	10 µM	32%
